Measured values: BindingDB's records for doi:10.1021/jm0300835 (Duke University, 2003)

How the values were obtained:
[1] = molecular target: T1, M-phase inducer phosphatase 2 (Homo sapiens, UniProt P30305); test: Inhibitory concentration of compound against mutant WT of Cdc25B phosphatase was determined
T1 sequence (P30305 whole entry): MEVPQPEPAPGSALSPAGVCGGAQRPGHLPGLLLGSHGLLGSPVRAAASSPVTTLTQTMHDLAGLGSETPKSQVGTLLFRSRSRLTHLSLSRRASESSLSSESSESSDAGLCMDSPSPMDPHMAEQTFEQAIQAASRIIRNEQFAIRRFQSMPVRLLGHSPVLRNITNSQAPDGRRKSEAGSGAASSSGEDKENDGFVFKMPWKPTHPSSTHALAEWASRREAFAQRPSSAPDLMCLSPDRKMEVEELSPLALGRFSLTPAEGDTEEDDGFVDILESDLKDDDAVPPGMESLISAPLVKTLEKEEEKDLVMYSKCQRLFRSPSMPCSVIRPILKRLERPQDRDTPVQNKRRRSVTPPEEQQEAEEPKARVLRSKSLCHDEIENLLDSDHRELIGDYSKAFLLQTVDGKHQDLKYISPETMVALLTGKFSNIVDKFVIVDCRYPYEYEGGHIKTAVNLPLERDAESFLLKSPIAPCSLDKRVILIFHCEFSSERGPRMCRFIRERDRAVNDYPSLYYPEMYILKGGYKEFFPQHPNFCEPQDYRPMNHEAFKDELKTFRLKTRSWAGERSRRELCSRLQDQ
Method in brief: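 Cdc25B catalytic domain constructs (wild-type, site-directed point mutants, truncated); activity with 3-O-methylfluorescein phosphate at 50 μM (~5 × Km), product read at 477 nm by UV-vis under initial velocity (2–5% turnover); eight inhibitor concentrations, IC50 fitted; values are mean of two determinations.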

[2] = molecular target: T1, M-phase inducer phosphatase 2; test: Eight point inhibitory concentration against Cell division cycle 25B was determined
Method in brief: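 Cdc25B activity read by UV-vis at 477 nm as product formed from 3-O-methylfluorescein phosphate (mFP) at 50 μM (~5 × Km), time-dependent, initial-velocity conditions (2–5% turnover); eight inhibitor concentrations, IC50 fitted to eq 1. Each reaction compared with a simultaneous no-inhibitor control; selected compounds run in duplicate.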

[3] = molecular target: T1, M-phase inducer phosphatase 2; test: Inhibitory concentration of compound against Cdc25B phosphatase was determined using CDK2-p-TpY/Cyclin A as a substrate
Method in brief: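 Cdc25B IC50 with Cdk2-pTpY/CycA protein substrate at 300 nM; eight inhibitor concentrations; time-dependent assays; 1 mg/mL BSA carrier added only after TCA quench, not during reaction.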

[4] = molecular target: T1, M-phase inducer phosphatase 2; test: Inhibitory concentration of compound against mutant F475A of Cell division cycle 25B was determined
Method in brief: (§1)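 Cdc25B catalytic-domain point mutants, a truncated form and wild type were assayed with 3-O-methylfluorescein phosphate as substrate, monitored at 477 nm under initial velocity conditions. Values are the mean of two separate determinations.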

[5] = molecular target: T1, M-phase inducer phosphatase 2; test: Inhibitory concentration of compound against mutant E474Q of Cell division cycle 25B was determined; method in brief: as §1
[6] = molecular target: T1, M-phase inducer phosphatase 2; test: Inhibitory concentration of compound against mutant E478Q of Cell division cycle 25B was determined; method in brief: as §1
[7] = molecular target: T1, M-phase inducer phosphatase 2; test: Inhibitory concentration of compound against mutant M531A of Cell division cycle 25B was determined; method in brief: as §1
[8] = molecular target: T2, M-phase inducer phosphatase 3 (Homo sapiens, UniProt P30307); test: Eight point inhibitory concentration against […] was determined
T2 sequence (P30307 whole entry): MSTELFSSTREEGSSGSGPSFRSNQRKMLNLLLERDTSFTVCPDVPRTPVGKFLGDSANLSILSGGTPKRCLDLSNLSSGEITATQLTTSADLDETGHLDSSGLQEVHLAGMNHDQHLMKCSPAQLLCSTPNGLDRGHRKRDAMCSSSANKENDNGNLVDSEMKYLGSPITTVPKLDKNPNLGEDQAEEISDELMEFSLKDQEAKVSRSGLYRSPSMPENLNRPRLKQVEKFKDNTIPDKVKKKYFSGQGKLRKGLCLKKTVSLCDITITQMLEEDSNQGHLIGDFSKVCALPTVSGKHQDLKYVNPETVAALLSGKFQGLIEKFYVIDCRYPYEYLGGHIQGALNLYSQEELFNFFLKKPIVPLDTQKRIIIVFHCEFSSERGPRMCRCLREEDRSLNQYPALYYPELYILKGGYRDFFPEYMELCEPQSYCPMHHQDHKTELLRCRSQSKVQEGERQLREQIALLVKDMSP
Method in brief: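 Phosphatase activity measured with 3-O-methylfluorescein phosphate at 50 μM (~5 × Km), product formation followed at 477 nm by UV-vis under initial velocity conditions (2–5% turnover) in time-dependent assays. Eight inhibitor concentrations were used, and IC50 was obtained by fitting to a dose–response equation.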

| IC50 [1] [µM] | IC50 [2] [µM] | IC50 [3] [µM] | IC50 [4] [µM] | IC50 [5] [µM] | IC50 [6] [µM] | IC50 [7] [µM] | IC50 [8] [µM] | Compound |
| --- | --- | --- | --- | --- | --- | --- | --- | --- |
| 18 | 18 | > 50 | – | – | – | – | – | O=C1CC(=O)C(=O)C(c2c[nH]c3ccccc23)C1=O [2,5-Dihydroxy-3-(1H-indol-3-yl)-[1,4]benzoquinone] |
| – | – | – | > 50 | > 50 | 6.5 | 6.5 | 15 | CC(C)=CCc1cccc2c(C3C(=O)C(=O)CC(=O)C3=O)c[nH]c12 [2,5-Dihydroxy-3-[7-(3-methyl-but-2-enyl)-1H-indol-3-yl]-[1,4]benzoquinone] |
